Assay [1] relates to Toxoplasma gondii. Put plainly: Antiparasitic activity against Toxoplasma gondii infected african green monkey Vero cells at 2 mM assessed as infected cells. The class given is functional. Summed up:
(§1)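 Vero cells were infected with RH-strain tachyzoites (5:1 parasite:cell) for 1 h, washed with PBS, and grown 24 h at 37 °C in medium 199 with 5% FCS. Compound was then added for 24 h. Cells were fixed with Bouin's, stained with Giemsa, and at least 400 cells were counted by light microscopy for the percentage infected. Hydroxyurea and sulfadiazine served as references.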

Assay [2] deals with Toxoplasma gondii. Put plainly: Antiparasitic activity against Toxoplasma gondii infected african green monkey Vero cells at 0.1 mM assessed as infected cells. The class given is functional. Summed up: as §1
The test system of assay [3] is Toxoplasma gondii. Put plainly: Antiparasitic activity against Toxoplasma gondii infected african green monkey Vero cells at 5 mM assessed as infected cells. The class given is functional. Summed up:
as §1

Assay [4] relates to Toxoplasma gondii. Put plainly: Antiparasitic activity against Toxoplasma gondii infected african green monkey Vero cells at 8 mM assessed as infected cells. Type of assay: functional. Summed up:
as §1

Assay [5] concerns Toxoplasma gondii. Put plainly: Antiparasitic activity against Toxoplasma gondii infected african green monkey Vero cells at 20 mM assessed as infected cells. The class given is functional. The essentials: as §1
For another assay, the system named is Vero. Put plainly: Inhibition of uninfected african green monkey Vero cells. The class given is cell-based. The settings on record: Chlorocebus sabaeus.
Assay [6] relates to Toxoplasma gondii. Put plainly: Inhibition of Toxoplasma gondii infected in african green monkey Vero cells. Type of assay: functional, organism-based. Summed up:
(§2)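 Infected Vero cultures were exposed to compound at 0.01–30 mM for 24 h, in triplicate per assay. IC50 for infected cells and intracellular parasites was derived by non-linear regression, using trypan blue exclusion.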

In assay [7] the test system is Toxoplasma gondii. Put plainly: Inhibition of intracellular parasite Toxoplasma gondii. Type of assay: functional, organism-based. Summed up:
as §2

By IC50 is commonly meant the midpoint of a concentration-inhibition curve. Consider `COc1cc(/C=N/NC(=S)Nc2ccccc2)ccc1O`, for which the Activity worked out at 19.7% in the assay on Toxoplasma gondii [1]; 80.05% in the assay on Toxoplasma gondii [2]; 19.3% in the assay on Toxoplasma gondii [3]; 2.6% in the assay with Toxoplasma gondii [4]; 0% with Toxoplasma gondii [5]. Further, the IC50 in the assay with Vero is 6 mM; in the assay on Toxoplasma gondii [6], 1 mM; in the assay with Toxoplasma gondii [7] it was 0.1 mM.

In the case of `S=C(N/N=C/c1cccc(Cl)c1)Nc1ccccc1`, the Activity turned out to be 60.69% in the assay on Toxoplasma gondii [1]; 44.52% with Toxoplasma gondii [2]; 52.06% in the assay on Toxoplasma gondii [3]; 24.49% with Toxoplasma gondii [4]; 0% in the assay with Toxoplasma gondii [5]. Further, the results for the IC50 in the assay with Vero, in the assay on Toxoplasma gondii [6] and with Toxoplasma gondii [7] were 10 mM, 7 mM and 3 mM, respectively.

In the case of `COc1ccc(/C=N/NC(=S)Nc2ccccc2)cc1`, the Activity with Toxoplasma gondii [1] is 29.39%; with Toxoplasma gondii [2], 50.43%; with Toxoplasma gondii [3], 19%; in the assay on Toxoplasma gondii [4], 12.36%; in the assay with Toxoplasma gondii [5] it was 0%. For the same molecule, the half-inhibitory concentration (IC50) in the assay on Vero was 6 mM; in the assay with Toxoplasma gondii [6] it was 2 mM; in the assay with Toxoplasma gondii [7], 1 mM.

As for `S=C(N/N=C/c1ccc(Cl)cc1Cl)Nc1ccccc1`, the Activity with Toxoplasma gondii [1] turned out to be 33.28%; with Toxoplasma gondii [2], 49.33%; in the assay on Toxoplasma gondii [3], 31.32%; in the assay on Toxoplasma gondii [4], 12.08%; with Toxoplasma gondii [5], 0%. Besides, the figures for the half-maximal inhibitory concentration (IC50) with Vero, in the assay with Toxoplasma gondii [6] and in the assay with Toxoplasma gondii [7] were 6 mM, 2 mM and 1 mM, respectively.

Turning to `Cc1ccc(/C=N/NC(=S)Nc2ccccc2)cc1`, the Activity with Toxoplasma gondii [1] turned out to be 36.78%; in the assay on Toxoplasma gondii [2], 51.08%; in the assay on Toxoplasma gondii [3] it was 27.84%; in the assay with Toxoplasma gondii [4] it was 2.96%; with Toxoplasma gondii [5] it was 0%. The IC50 worked out at 8 mM in the assay on Vero, 4 mM with Toxoplasma gondii [6] and 3 mM with Toxoplasma gondii [7].

With `COc1cccc(/C=N/NC(=S)Nc2ccccc2)c1`, the Activity is 34.82% in the assay on Toxoplasma gondii [1]; 53.6% in the assay on Toxoplasma gondii [2]; 9.7% in the assay on Toxoplasma gondii [3]; 5.9% with Toxoplasma gondii [4]; 0% in the assay with Toxoplasma gondii [5]. Besides, the 50% inhibitory concentration (IC50) in the assay on Vero was determined as 5 mM; in the assay with Toxoplasma gondii [6], 2 mM; with Toxoplasma gondii [7] it was 1 mM.

Turning to `COc1ccc(/C=N/NC(=S)Nc2ccccc2)c(OC)c1`, the Activity is on record as 41.44% in the assay on Toxoplasma gondii [1]; 73% with Toxoplasma gondii [2]; 9.2% in the assay with Toxoplasma gondii [3]; 3.6% in the assay on Toxoplasma gondii [4]; 1.49% in the assay with Toxoplasma gondii [5]. In addition, the concentration for half-maximal inhibition (IC50) in the assay with Vero was determined as 5 mM; in the assay on Toxoplasma gondii [6], 2 mM; with Toxoplasma gondii [7], 2 mM.

Take `Fc1ccc(/C=N/NC(=S)Nc2ccccc2)cc1`: the Activity is 35.2% in the assay on Toxoplasma gondii [1]; 46.59% with Toxoplasma gondii [2]; 28% in the assay on Toxoplasma gondii [3]; 19.83% with Toxoplasma gondii [4]; 0% with Toxoplasma gondii [5]. Moreover, the 50% inhibitory concentration (IC50) in the assay on Vero is 10 mM; in the assay with Toxoplasma gondii [6], 2 mM; with Toxoplasma gondii [7], 1 mM.

`CC(C)(C)c1cc(/C=N/NC(=S)Nc2ccccc2)cc(C(C)(C)C)c1O`: the Activity was 64.07% in the assay on Toxoplasma gondii [1]; 63.44% in the assay on Toxoplasma gondii [2]; 30.51% in the assay on Toxoplasma gondii [3]; 6.42% in the assay on Toxoplasma gondii [4]; 0% in the assay on Toxoplasma gondii [5]. In addition, the values for the half-inhibitory concentration (IC50) with Vero, in the assay with Toxoplasma gondii [6] and in the assay with Toxoplasma gondii [7] were 10 mM, 5 mM and 4 mM, respectively.

In the case of `Fc1ccccc1/C=N/NC(=S)Nc1ccccc1`, the Activity in the assay on Toxoplasma gondii [1] is 28.13%; in the assay on Toxoplasma gondii [2] it was 91.5%; in the assay on Toxoplasma gondii [3], 14.32%; in the assay with Toxoplasma gondii [4], 29.29%; in the assay with Toxoplasma gondii [5] it was 0%. In addition, the 50% inhibitory concentration (IC50) was determined as 4 mM in the assay with Vero, 1.5 mM with Toxoplasma gondii [6] and 1 mM in the assay with Toxoplasma gondii [7].

On to `NC(=O)NO` [HYDROXYUREA], for which the Activity with Toxoplasma gondii [1] is listed as 22.78%; in the assay with Toxoplasma gondii [2] it was 58.23%; in the assay with Toxoplasma gondii [3] it was 10.4%; in the assay on Toxoplasma gondii [4], 7.37%; with Toxoplasma gondii [5], 0%. Further, the IC50 in the assay with Vero amounted to 1 mM; in the assay with Toxoplasma gondii [6] it was 0.5 mM; with Toxoplasma gondii [7], 0.1 mM.

Regarding `COc1cc(/C=N/NC(=S)Nc2ccccc2)cc(OC)c1OC`, the Activity is on record as 72.04% with Toxoplasma gondii [1]; 76.37% in the assay on Toxoplasma gondii [2]; 24.32% in the assay on Toxoplasma gondii [3]; 23.17% in the assay on Toxoplasma gondii [4]; 0% in the assay on Toxoplasma gondii [5]. In addition, the values for the IC50 in the assay with Vero, with Toxoplasma gondii [6] and in the assay with Toxoplasma gondii [7] were 10 mM, 3 mM and 2 mM, respectively.

`Nc1ccc(S(=O)(=O)Nc2ncccn2)cc1` [SULFADIAZINE]: the Activity with Toxoplasma gondii [1] amounted to 48.71%; in the assay with Toxoplasma gondii [2], 53.84%; with Toxoplasma gondii [3], 29.55%; in the assay on Toxoplasma gondii [4], 6.84%; with Toxoplasma gondii [5], 0%. Further, the IC50 in the assay on Vero is 8 mM; with Toxoplasma gondii [6], 3 mM; in the assay with Toxoplasma gondii [7], 3 mM.

Consider `S=C(N/N=C/c1ccccc1)Nc1ccccc1`, for which the Activity is on record as 77.82% with Toxoplasma gondii [1]; 82.5% in the assay on Toxoplasma gondii [2]; 31.83% in the assay on Toxoplasma gondii [3]; 13.52% in the assay on Toxoplasma gondii [4]; 0% in the assay on Toxoplasma gondii [5]. The 50% inhibitory concentration (IC50) is 5 mM with Vero, 5 mM in the assay on Toxoplasma gondii [6] and 4 mM with Toxoplasma gondii [7].

For `CN(C)c1ccc(/C=N/NC(=S)Nc2ccccc2)cc1`, the Activity with Toxoplasma gondii [1] came out at 35.81%; in the assay with Toxoplasma gondii [2] it was 76.14%; in the assay with Toxoplasma gondii [3], 18.14%; in the assay on Toxoplasma gondii [4], 13.46%; in the assay with Toxoplasma gondii [5] it was 0%. Further, the IC50 with Vero worked out at 6 mM; with Toxoplasma gondii [6] it was 2 mM; in the assay on Toxoplasma gondii [7], 1 mM.

Consider `S=C(N/N=C/c1ccc(Cl)cc1)Nc1ccccc1`, for which the Activity in the assay with Toxoplasma gondii [1] is 34.8%; with Toxoplasma gondii [2] it was 70.01%; in the assay with Toxoplasma gondii [3], 38.7%; in the assay on Toxoplasma gondii [4], 21.05%; in the assay with Toxoplasma gondii [5] it was 0%. Moreover, the values for the half-maximal inhibitory concentration (IC50) in the assay with Vero, in the assay with Toxoplasma gondii [6] and in the assay on Toxoplasma gondii [7] were 10 mM, 7 mM and 1.5 mM, respectively.

For `S=C(N/N=C/c1ccc(Cl)c(Cl)c1)Nc1ccccc1`, the Activity in the assay with Toxoplasma gondii [1] is reported as 38.02%; in the assay on Toxoplasma gondii [2], 49.18%; in the assay with Toxoplasma gondii [3], 21.96%; in the assay with Toxoplasma gondii [4] it was 4.54%; with Toxoplasma gondii [5] it was 0%. Besides, the IC50 with Vero was 6 mM; with Toxoplasma gondii [6] it was 5 mM; in the assay with Toxoplasma gondii [7], 2 mM.

Turning to `Cc1cccc(/C=N/NC(=S)Nc2ccccc2)c1`, the Activity stood at 39.82% with Toxoplasma gondii [1]; 66.23% in the assay on Toxoplasma gondii [2]; 26.86% in the assay with Toxoplasma gondii [3]; 22.72% in the assay with Toxoplasma gondii [4]; 0% in the assay on Toxoplasma gondii [5]. Also, the figures for the concentration for half-maximal inhibition (IC50) in the assay on Vero, with Toxoplasma gondii [6] and in the assay with Toxoplasma gondii [7] were 5 mM, 5 mM and 2 mM, respectively.

(Values after ChEMBL document CHEMBL1140759, “Synthesis, anti-Toxoplasma gondii and antimicrobial activities of benzaldehyde 4-phenyl-3-thiosemicarbazones and 2-[(phenylmethylene)hydrazono]-4-oxo-3-phenyl-5-thiazolidineacetic acids” (Bioorg Med Chem, 2008).)
